ChEMBL document CHEMBL4052614, “Novel 3',5'-diprenylated chalcones inhibited the proliferation of cancer cells in vitro by inducing cell apoptosis and arresting cell cycle phase” (Eur J Med Chem, 2017)
Activity calls are given as the source filed them. The rule behind the calls is not given here.

Experiments:
PC-3 [1] = assay: Induction of apoptosis in human PC3 cells assessed as necrotic cells at 5 umol/L after 48 hrs by annexin V-FITC/propidium iodide staining based flow cytometry (reference value: 4.6%); type: functional
K562 [2] = assay: Induction of morphological changes in human K562 cells assessed as increase in cell rounding at 5 umol/L after 48 hrs by inverted microscopic method; type: functional, cell-based
Summary of the method: (§1)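 Cells cultured in DMEM/10% FBS at 37 °C, 5% CO2. Exposed 48 h to 5 µmol/L compound alongside DMSO controls. Morphology (cell number, rounding, spacing, apoptotic bodies, spindle shape) observed under an inverted microscope with CCD camera.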

PC-3 [3] = assay: Cell cycle arrest in human PC3 cells assessed as decrease in S phase accumulation at 5 umol/L after 48 hrs by propidium iodide staining based flow cytometric method; type: functional
Summary of the method: (§2)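 Cells grown in DMEM with 10% FBS and penicillin/streptomycin at 37 °C, 5% CO2, and passaged at least 3 times after thawing. Treated 48 h at 5 µmol/L, DMSO-treated controls. Harvested by trypsin, PBS-washed, fixed in ice-cold ethanol, blocked 1 h at 4 °C in 5% BSA/PBS, RNase 1 µg/mL 30 min at 37 °C, PI 20 µg/mL final. Phase percentages read from PI histograms. Mean ± SD, three independent experiments.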

HEL [4] = assay: Cell cycle arrest in HEL cells assessed as decrease in S phase accumulation at 5 umol/L after 48 hrs by propidium iodide staining based flow cytometry; type: functional; settings: Homo sapiens; summary of the method: as §2
MDA-MB-231 [5] = assay: Growth inhibition of human MDA-MB-231 cells at 5 umol/L after 48 hrs by MTT assay relative to control; type: functional; settings: MDA-MB-231, 48 h, read-out: GI
Summary of the method: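 Cells kept in DMEM/10% FBS at 37 °C, 5% CO2, seeded at 4×10^3–8×10^3 cells/well, 24 h attachment, then 48 h with compound at 5 µmol/L. MTT (5 mg/mL solution) added for 4 h at 37 °C, formazan taken up in DMSO, A490 read. Percent inhibition as mean ± SD of three independent experiments. Doxorubicin as positive control.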

MDA-MB-231 [6] = assay: Induction of apoptosis in human MDA-MB-231 cells assessed as spindle like formation at 5 umol/L after 48 hrs by inverted microscopic method; type: functional, cell-based; summary of the method: as §1
PC-3 [7] = assay: Induction of apoptosis in human PC3 cells assessed as late apoptotic cells at 5 umol/L after 48 hrs by annexin V-FITC/propidium iodide staining based flow cytometry (reference value: 4.7%); type: functional
MDA-MB-231 [8] = assay: Cell cycle arrest in human MDA-MB-231 cells assessed as increase in G2 phase accumulation at 5 umol/L after 48 hrs by propidium iodide staining based flow cytometry; type: functional; summary of the method: as §2
HEL [9] = assay: Cell cycle arrest in HEL cells assessed as increase in G1 phase accumulation at 5 umol/L after 48 hrs by propidium iodide staining based flow cytometry; type: functional; settings: Homo sapiens; summary of the method: as §2
K562 [10] = assay: Induction of apoptosis in human K562 cells assessed as late apoptotic cells at 5 umol/L after 48 hrs by annexin V-FITC/propidium iodide staining based flow cytometry (reference value: 2.3%); type: functional
PC-3 [11] = assay: Induction of apoptosis in human PC3 cells assessed as viable cells at 5 umol/L after 48 hrs by annexin V-FITC/propidium iodide staining based flow cytometry (reference value: 86.7%); type: functional; settings: PC-3, 48 h, read-out: Activity
PC-3 [12] = assay: Cell cycle arrest in human PC3 cells assessed as decrease in G2 phase accumulation at 5 umol/L after 48 hrs by propidium iodide staining based flow cytometric method; type: functional; summary of the method: as §2
MDA-MB-231 [13] = assay: Induction of apoptosis in human MDA-MB-231 cells assessed as effect on cell adherence at 5 umol/L after 48 hrs by inverted microscopic method; type: functional, cell-based; summary of the method: as §1
MDA-MB-231 [14] = assay: Potency index, ratio of compound effect to (E)-2-Hydroxy-4,4-dimethoxy-3,5-diprenylchalcone effect for growth inhibition of human MDA-MB-231 cells; type: functional
HEL [15] = assay: Induction of apoptosis in HEL cells assessed as early apoptotic cells at 5 umol/L after 48 hrs by annexin V-FITC/propidium iodide staining based flow cytometry (reference value: 2.6 to 4.2%); type: functional, Homo sapiens
MDA-MB-231 [16] = assay: Induction of apoptosis in human MDA-MB-231 cells assessed as late apoptotic cells at 5 umol/L after 48 hrs by annexin V-FITC/propidium iodide staining based flow cytometry (reference value: 2.2%); type: functional
HEL [17] = assay: Cytotoxicity against HEL cells after 48 hrs by MTT assay; type: functional, cell-based; settings: Homo sapiens
Summary of the method: (§3)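 Cells kept in DMEM/10% FBS at 37 °C, 5% CO2, seeded at 4×10^3–8×10^3 cells/well and left 24 h to adhere. Exposed 48 h to a range of concentrations. MTT (5 mg/mL solution) added for 4 h at 37 °C, formazan dissolved in DMSO, absorbance read at 490 nm. IC50 derived from concentration–inhibition relation. Doxorubicin as positive control.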

PC-3 [18] = assay: Cytotoxicity against human PC3 cells after 48 hrs by MTT assay; type: functional, cell-based; summary of the method: as §3
K562 [19] = assay: Potency index, ratio of compound effect to (E)-2-Hydroxy-4,4-dimethoxy-3,5-diprenylchalcone effect for growth inhibition of human K562 cells; type: functional
K562 [20] = assay: Cell cycle arrest in human K562 cells assessed as decrease in G1 phase accumulation at 5 umol/L after 48 hrs by propidium iodide staining based flow cytometry; type: functional; summary of the method: as §2
PC-3 [21] = assay: Induction of apoptosis in human PC3 cells assessed as effect on cell adherence at 5 umol/L after 48 hrs by inverted microscopic method; type: functional, cell-based; summary of the method: as §1
MDA-MB-231 [22] = assay: Induction of morphological changes in human MDA-MB-231 cells assessed as increase in cell rounding at 5 umol/L after 48 hrs by inverted microscopic method; type: functional, cell-based; summary of the method: as §1
PC-3 [23] = assay: Cell cycle arrest in human PC3 cells assessed as increase in G1 phase accumulation at 5 umol/L after 48 hrs by propidium iodide staining based flow cytometric method; type: functional; summary of the method: as §2
PC-3 [24] = assay: Induction of morphological changes in human PC3 cells assessed as increase in intracellular space at 5 umol/L after 48 hrs by inverted microscopic method; type: functional, cell-based
Summary of the method: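 PC3 cells were kept in DMEM with 10% FBS, penicillin and streptomycin at 37 °C under 5% CO2, and were passaged at least 3 times after thawing. Cells were seeded at 4 × 10^3 to 8 × 10^3 cells/well and left to adhere for 24 h. They were then exposed to 5 µmol/L compound for 48 h. Morphology was viewed by inverted microscope against DMSO-treated controls.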

MDA-MB-231 [25] = assay: Induction of apoptosis in human MDA-MB-231 cells assessed as viable cells at 5 umol/L after 48 hrs by annexin V-FITC/propidium iodide staining based flow cytometry (reference value: 91.3%); type: functional; settings: MDA-MB-231, 48 h, read-out: Activity
HEL [26] = assay: Induction of morphological changes in HEL cells assessed as reduction in cell number at 5 umol/L after 48 hrs by inverted fluorescence microscopic analysis; type: functional, cell-based; settings: Homo sapiens; summary of the method: as §1
HEL [27] = assay: Induction of apoptosis in HEL cells assessed as necrotic cells at 5 umol/L after 48 hrs by annexin V-FITC/propidium iodide staining based flow cytometry (reference value: 0.3 to 1%); type: functional, Homo sapiens
HEL [28] = assay: Potency index, ratio of compound effect to (E)-2-Hydroxy-4,4-dimethoxy-3,5-diprenylchalcone effect for growth inhibition of HEL cells; type: functional, Homo sapiens

COc1c(CC=C(C)C)cc(C(=O)/C=C/c2cccnc2)c(O)c1CC=C(C)C
Activity (PC-3 [1]): 10.6%
Activity (K562 [2]): Active
Activity (PC-3 [3]): Active
Activity (HEL [4]): Active
inhibition of growth at 5 µM (MDA-MB-231 [5]): 83.4%
Activity (MDA-MB-231 [6]): Active
Activity (PC-3 [7]): 42.7%
Activity (MDA-MB-231 [8]): Active
Activity (HEL [9]): Active
Activity (K562 [10]): 14.6%
viability at 5 µM (PC-3 [11]): 44.9%
Activity (PC-3 [12]): Active
Activity (MDA-MB-231 [13]): Active
Ratio (MDA-MB-231 [14]): 3 - 4
Activity (HEL [15]): 5.6%
Activity (MDA-MB-231 [16]): 36.8%
Activity (HEL [17]): Dose-dependent effect
IC50 (HEL [17]): 1.85 µM
Activity (PC-3 [18]): Dose-dependent effect
IC50 (PC-3 [18]; PC-3, 48 h): 2.92 µM
Ratio (K562 [19]): 3 - 4
Activity (K562 [20]): Active
Activity (PC-3 [21]): Active
Activity (MDA-MB-231 [22]): Active
Activity (PC-3 [23]): Active
Activity (PC-3 [24]): Active
viability at 5 µM (MDA-MB-231 [25]): 35.2%
Activity (HEL [26]): Active
Activity (HEL [27]): 4.9%
Ratio (HEL [28]): 3 - 4
